According to ChEMBL document CHEMBL1145499, “Asiatic acid and corosolic acid enhance the susceptibility of Pseudomonas aeruginosa biofilms to tobramycin” (2007):

How the values were obtained:
Assay type in all cases: functional
Pseudomonas aeruginosa [1] = experiment: Antibacterial activity against Pseudomonas aeruginosa PAO1 assessed as log reduction of bacterial count at 10 ug/ml by rotating disk reactor method
Pseudomonas aeruginosa [2] = experiment: Antibacterial activity against Pseudomonas aeruginosa PAO1 assessed as log reduction of bacterial count at 50 ug/ml by CDC biofilm reactor method
Summary of the method: (§1)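 CDC-type biofilm reactor with PAO1 on polystyrene coupons, grown 24 h batch then 24 h continuous flow. Medium was fed at 13 ml/min, giving ~27 min residence. Coupon treatments, inoculum, medium and analysis matched the rotating disk runs: sonication, plate counts, log10 CFU/cm2, and log reduction against untreated control.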

Pseudomonas aeruginosa [3] = experiment: Antibacterial activity against Pseudomonas aeruginosa PAO1 assessed as log reduction of bacterial count at 100 ug/ml by rotating disk reactor method
Summary of the method: (§2)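 Rotating disk reactor (~200 rpm, 180 ml, 60-min residence, ca. 26°C) with polystyrene coupons and P. aeruginosa PAO1 inoculated per ASTM E-2196-02. Biofilms were grown 24 h in batch, then 24 h under flow. Compound was added to ~100 µg/ml final (ethanol or DMSO vehicle) for 24 h in batch. Coupons then received 100 µg/ml tobramycin or PBS for 2 h at room temperature. LR = negative-control mean log10 CFU/cm2 minus treated mean, three coupons per set.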

Pseudomonas aeruginosa [4] = experiment: Antibacterial activity against Pseudomonas aeruginosa PAO1
Pseudomonas aeruginosa [5] = experiment: Antibacterial activity against Pseudomonas aeruginosa PAO1 assessed as log reduction of bacterial count at 50 ug/ml by rotating disk reactor method
Pseudomonas aeruginosa [6] = experiment: Antibacterial activity against Pseudomonas aeruginosa PAO1 assessed as log reduction of bacterial count by rotating disk reactor method; summary of the method: as §2
Pseudomonas aeruginosa [7] = experiment: Antibacterial activity against Pseudomonas aeruginosa PAO1 assessed as log reduction of bacterial count at 100 ug/ml by CDC biofilm reactor method; summary of the method: as §1

MIC (Pseudomonas aeruginosa [4]) [µg/mL]	SMILES	Activity (Pseudomonas aeruginosa [1])	Activity (Pseudomonas aeruginosa [2])	Activity (Pseudomonas aeruginosa [3])	Activity (Pseudomonas aeruginosa [5])	Activity (Pseudomonas aeruginosa [6])	Activity (Pseudomonas aeruginosa [7])
≥ 128	C[C@H]1[C@H](C)CC[C@]2(C(=O)O)CC[C@]3(C)C(=CC[C@@H]4[C@@]5(C)C[C@@H](O)[C@H](O)[C@@](C)(CO)[C@@H]5CC[C@]43C)[C@H]12 [ASIATIC ACID]	0.14	0.8	0.19	0.12		
≥ 1	O=C(O)c1cn(C2CC2)c2cc(N3CCNCC3)c(F)cc2c1=O [CIPROFLOXACIN]					-0.29	
> 128	C[C@H]1[C@H](C)CC[C@]2(C(=O)O)CC[C@]3(C)C(=CC[C@@H]4[C@@]5(C)C[C@@H](O)[C@H](O)C(C)(C)[C@@H]5CC[C@]43C)[C@H]12 [COROSOLIC ACID]			0.02	-0.04		0.7
	NC[C@H]1O[C@H](O[C@H]2[C@H](O)[C@@H](O[C@H]3O[C@H](CO)[C@@H](O)[C@H](N)[C@H]3O)[C@H](N)C[C@@H]2N)[C@H](N)C[C@@H]1O [TOBRAMYCIN]	1.51		1.36	0.78	0.4	
